# PAFAH2 FP inh – PAFAH2 (human) inhibition; recombinant PAFAH2, FP-rhodamine activity probe, fluorescence polarization; inhibition, % at 3.39 µM; 340,000 tested, 0.99% active;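 active = inhibition above the mean over all tested compounds plus 3 SD, cut at about 30% in these data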;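 note: inhibitors block probe labeling of enzyme so polarization drops; 0% = enzyme with DMSO and 100% = wells lacking PAFAH2 protein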
# ARFGAP1 inhibitor – inhibitors of rat ARFGAP1; 360,000 tested, 0.26% active; Q62848; Arfgap1-stimulated ARF1 GTP hydrolysis, GDP FP detection; inhibition, % at 16.5 µM; AID 651572;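 active = inhibition above a per-plate limit, mean inhibition of low control wells plus 3 SD, cut at about 25% in these data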;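 note: 0% = DMSO wells with enzyme and 100% = wells lacking Arfgap1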
# Target sequence (Q62848 1-136 limits assumed): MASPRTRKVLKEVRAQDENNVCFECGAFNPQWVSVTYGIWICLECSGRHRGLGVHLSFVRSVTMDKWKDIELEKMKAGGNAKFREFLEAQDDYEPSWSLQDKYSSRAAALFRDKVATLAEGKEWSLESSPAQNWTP
#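 Material – truncated rat Arfgap1 GAP domain · Buffer or medium – HEPES-based buffer, pH 7.5 · Reagent – human ARF1(Δ1-17)-GTP substrate · Dosing – 16.5 µM single point, 1.26% DMSO · Schedule – GTP hydrolysis reaction 2 h at 25 °C · Technique – GDP detection by fluorescence polarization · Benchmarks – No-Arfgap1 wells (100%) versus DMSO full-reaction wells (0%) · Repeats – single replicate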
# ASAP1 GAP inh – ASAP1 ArfGAP inhibition | Q9ULH1 | ASAP1-stimulated ARF1 GTP hydrolysis, GDP FP detection | inhibition, % at 16.5 µM | 360,000 tested, 0.19% active | AID 624377; in the data active = inhibition above about 25%;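 note: 0% = vehicle with enzyme and substrate and 100% = no enzyme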
# PAFAH1B2 inh – blocks human PAF acetylhydrolase 1b catalytic subunit 2 | P68402 | recombinant PAFAH1B2, FP-rhodamine activity probe, fluorescence polarization | inhibition, % at 3.39 µM | 340,000 tested, 1.2% active;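 active = inhibition above the mean of all tested compounds plus 3 SD, cut at about 24% in these data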;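 note: 0% = enzyme with DMSO and 100% = wells lacking PAFAH1B2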
# Target sequence (P68402 whole entry, looked up): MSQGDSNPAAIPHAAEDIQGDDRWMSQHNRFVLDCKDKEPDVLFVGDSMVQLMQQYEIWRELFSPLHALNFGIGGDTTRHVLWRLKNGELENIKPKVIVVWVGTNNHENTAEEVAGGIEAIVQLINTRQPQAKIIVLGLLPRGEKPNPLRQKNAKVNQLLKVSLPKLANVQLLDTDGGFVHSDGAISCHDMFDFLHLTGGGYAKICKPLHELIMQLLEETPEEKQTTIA
# pPAFAH FP inh – inhibitors of human plasma PAF acetylhydrolase (pPAFAH). recombinant pPAFAH, FP-rhodamine probe fluorescence polarization. inhibition, % at 3.39 µM. 330,000 tested, 1.5% active;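 active = inhibition above the mean inhibition across the screen plus 3 SD, cut at about 25% in these data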;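 note: inhibitors block binding of the rhodamine activity-based probe so polarization drops; 0% = enzyme with DMSO and 100% = wells lacking pPAFAH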
# PAFAH1B3 inh – inhibitors of human PAFAH1B3; recombinant PAFAH1B3, FP-rhodamine probe, fluorescence polarization; inhibition, % at 3.39 µM; 340,000 tested, 0.28% active; AID 492972;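 active = inhibition above the screen-wide average of all tested compounds plus 3 SD, cut at about 25% in these data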;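 note: 0% = enzyme with DMSO only and 100% = wells lacking PAFAH1B3 protein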
# Target sequence (Q15102 whole entry, looked up): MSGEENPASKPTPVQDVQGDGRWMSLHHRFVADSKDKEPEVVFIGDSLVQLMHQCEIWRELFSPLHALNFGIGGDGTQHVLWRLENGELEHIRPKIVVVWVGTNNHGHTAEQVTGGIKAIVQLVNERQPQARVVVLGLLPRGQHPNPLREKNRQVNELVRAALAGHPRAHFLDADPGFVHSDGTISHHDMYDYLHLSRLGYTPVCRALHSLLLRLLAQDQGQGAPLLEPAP
# Starred values were filed as active, the others as inactive; · = no result given. Rows were chosen to be rich in hits. Some 2.7% of all compounds tested hit in one or more screens of this group.
SMILES,PAFAH2 FP inh,ARFGAP1 inhibitor,ASAP1 GAP inh,PAFAH1B2 inh,pPAFAH FP inh,PAFAH1B3 inh
C=CCn1c(SCc2ccc(Cl)cc2)nc2c1c(=O)[nH]c(=O)n2C,6,-5,3,25*,2,8
COc1ccnc(N2CCN(c3ccc(Cl)cc3)CC2)c1C#N,7,-2,-6,24*,-4,5
FC(F)(F)c1nc2cc3nc4ccccc4[nH]c3cc2n1,0,-3,5,8,31*,10
O=C1NC(=O)/C(=C/c2ccc(-c3cc(C(=O)O)ccc3Cl)o2)S1,3,-18,10,8,18,19
Cc1cc(C)c(C(=O)COC(=O)c2ccc(NC(=O)CC#N)cc2)cc1C,-23,9,9,-13,25*,-9
Cc1ccc(S(=O)(=O)N2[C@@H](c3ccc(Br)cc3)C(C(=O)O)=CC[C@H]2c2ccc(Cl)c(Cl)c2)cc1,0,-21,-22,87*,21,0
Cc1ccc(S(=O)(=O)CCC(=O)Oc2ccc(-c3nnco3)cc2)cc1,-6,6,-4,5,29*,1
O=C(CSc1nnc(CNC(=O)c2cccs2)o1)Nc1cccc(C(F)(F)F)c1,4,10,-7,26*,3,4
Cc1cccc2nc(-c3ccccc3)c(-c3ccc(CN4CCC5(CC4)CNc4ccccc45)cc3)nc12,·,4,-4,·,·,·
O=C(O)Cc1ccc(-c2ccccc2-c2ccccc2)cc1,-7,-5,8,80*,29*,4
N#C/C(=C\Nc1ccc2cn[nH]c2c1)c1nc(-c2ccc(Cl)cc2)cs1,-26,15,29*,-9,2,-20
O=C(O)c1ccc(N=N/C(=N\Nc2ccc(C(=O)O)cc2)c2ccccc2)cc1,6,7,-11,3,27*,-2
CCOC(=O)c1c(NC(=O)CSc2nnc(C)c(=O)[nH]2)sc(C)c1-c1ccc(C)cc1,-1,-5,15,3,29*,-1
CCCn1nc(NS(=O)(=O)c2cccc3nonc23)c2cc3cc(C)ccc3nc21,11,-5,6,8,17,9
Cc1ccc(CS(=O)(=O)CC(C)(O)c2ccc(Cl)cc2)cc1 (stereo not given),-1,0,-5,27*,8,-8
C=CCN1C(=O)[C@]2(OCCC=C[C@H]2C)c2cc(OC)ccc21,·,2,-5,·,·,·
COc1ccc(OC)c(Nc2nc(NCc3ccco3)c3ccccc3n2)c1,-1,-3,2,3,25*,13
Cc1cc(Br)cc2c1N(C)C(=O)C2(c1ccc(O)cc1)c1ccc(O)cc1,·,3,17,·,8,·
O=C(C(=O)N1CCN(S(=O)(=O)c2ccc(Cl)cc2)CC1)c1cccc(C(F)(F)F)c1,·,1,4,·,·,·
Cc1ccc(S(=O)(=O)NCCC(=O)Nc2ccc(Cl)c(Cl)c2)cc1C,-3,12,1,25*,0,-3
COc1ccccc1CCn1cnc(-c2ccc(OC)c(OC)c2)c1CC(C)C,·,-2,2,·,·,·
O=C(O)C1Nc2ccc(OC(F)(F)F)cc2C2C=CCC12 (stereo not given),·,·,·,·,61*,·
COC(=O)[C@]12C[C@H](CC(=O)NCc3ccc(C)o3)C(=O)N(Cc3ccccc3)C1=C[C@H](C(C)(C)C)O[C@@H]2C,·,-1,0,·,·,·
CCN(C(=O)CCc1cn(CC)c2ccccc12)c1ccc(Oc2cccnc2)cc1,·,15,-2,·,·,·
COc1ccccc1CC(=O)NCc1nn(-c2ccccc2)nc1C,-4,7,10,3,2,-3
SMILES,PAFAH2 FP inh,ARFGAP1 inhibitor,ASAP1 GAP inh,PAFAH1B2 inh,pPAFAH FP inh,PAFAH1B3 inh
CCOC(=O)/C(C#N)=C/c1ccc(SC)cc1,-9,7,0,-2,5,-10
O=C(CCCN1C(=O)c2cccc3cccc(c23)C1=O)NCc1cccnc1,1,-3,1,2,-2,5
O=C(O)c1cccc(-n2cccc2/C=C2/NC(=O)N(c3ccc(Cl)cc3)C2=O)c1,72*,-14,-8,28*,·,36*
Cc1ccc(C)c(NS(=O)(=O)c2ccc(OCC(=O)N3CCCC3)cc2)c1,5,-2,-2,-1,25*,-12
CCC(/C=C1\Sc2ccc(OC)cc2N1CC)=C\c1sc2ccc(OC)cc2[n+]1CCCS(=O)(=O)[O-],-242,24,14,-155,-112,-235
CCCCOCC1CN(CCCC)S(=O)(=O)c2c(cccc2N2CCCCC2)O1 (stereo not given),·,-6,8,·,·,·
NS(=O)(=O)c1cccc(NC(=O)COC(=O)CCSc2ccccc2)c1,-5,5,-11,15,25*,-1
COc1ccccc1/C=N/OCc1ccc(C#N)cc1,7,14,2,7,4,2
COc1ccccc1S(=O)(=O)Nc1cccc(-c2nnc3n2CCCCC3)c1,4,-5,-2,-2,-1,9
CCCNC(=O)/C=C/C(=O)O,-4,4,-1,-3,-2,2
O=C(C[C@@H]1C/C=C\C[C@@H](Cc2ccc(F)cc2)C(=O)OCCNC1=O)N[C@H](CO)Cc1ccccc1,9,5,0,27*,3,7
CC1(C)Nc2ccc(O)cc2-c2c1ssc2=S,10,-7,8,3,26*,7
Cc1ccc(S(=O)(=O)NC(C)CCc2ccccc2)cc1 (stereo not given),-1,0,1,36*,10,10
Cc1ccc(S(=O)(=O)Nc2ccc(C(=O)Nc3ccncc3)cc2)cc1,-13,-11,9,5,1,5
Cc1ccc(/C=C/C2=Cc3c(sc(NC(=O)CSc4n[nH]c(N)n4)c3C#N)C(C)(C)C2)o1,·,·,·,·,58*,·
CC(=O)N1CCn2c3c(c4cc(C)ccc42)CCCC31 (stereo not given),1,-4,-2,9,8,8
CCNC(=O)N1C[C@H]2CON(C)[C@H]2C[C@H]1c1ccc(N2CCCCC2)cc1,·,0,2,·,·,·
COc1ccc2nc(NC(=O)CN(c3ccc(C)cc3)S(=O)(=O)c3c(C)nn(C)c3C)sc2c1,-2,28*,7,2,-4,-3
O=C(O)CC(NC(=O)C(c1ccccc1)c1ccccc1)c1ccc(F)cc1 (stereo not given),5,-2,-3,14,-1,4
O=C(NCc1cccs1)C(=O)NCC1OCCCN1S(=O)(=O)c1ccccc1 (stereo not given),5,0,17,10,5,5
Clc1ccc(OCc2nc(-c3ccncc3)no2)cc1,8,1,-4,27*,-2,6
COc1cc2sc3cc(NCC[C@@H]4CCCN4C)ccc3c(=O)c2cc1OC,-5,27*,20,-3,6,-2

# Screening results from PubChem.
